How the values were obtained:
THP-1 [1] = experiment: Cell cycle analysis, propidium iodide flow cytometry; assay type: cell-based, human; details: THP-1, IC50 dose, 24 h; vehicle control G0/G1 = 42.3%
Procedure, shortened: (§1)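 Seeded at 0.5 x 10^6 cells per well in 12-well plates and treated 24 h at the IC50 concentration of each test compound from CellTiter-Glo. Cells were pelleted (400 g, 5 min), PBS-washed and fixed in 80% ethanol overnight at -20 °C. Staining used 50 µg/mL PI plus RNase overnight at 4 °C.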

HL60 [2] = experiment: NucView caspase 3 activity assay by flow cytometry; assay type: cell-based, human; details: for The lowest dose of polyphenols at which there was a significant induction of apoptosis compared to the vehicle control: HL60, caspase 3 activity, 24 h, p<0.05; for EC50: Homo sapiens, HL-60, 24 h, read-out: AP50 (50% induction of apoptosis), Caspase 3 activity assay (C3)
Procedure, shortened: (§2)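 Seeded at 0.5 x 10⁶ cells/well and treated 24 h, with series of 0–50 or 0–250 µM depending on compound. Normalized to vehicle (0% apoptosis). Mean ± STD, three independent experiments in triplicate. One-way ANOVA/Tukey, p<0.05. AP50 = concentration giving 50% apoptotic cells.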

CCRF-CEM [3] = experiment: NucView caspase 3 activity assay by flow cytometry; assay type: cell-based, human; details: 24 h; for EC50: Homo sapiens, read-out: AP50 (50% induction of apoptosis), Caspase 3 activity assay (C3); for The lowest dose of polyphenols at which there was a significant induction of apoptosis compared to the vehicle control: caspase 3 activity, p<0.05
Procedure, shortened: as §2

non-tumor cells (CD34+) = experiment: NucView caspase 3 activity assay by flow cytometry; assay type: cell-based; details: 24 h; for EC50: read-out: AP50 (50% induction of apoptosis), Caspase 3 activity assay (C3); for The lowest dose of polyphenols at which there was a significant induction of apoptosis compared to the vehicle control: CD34+ non-tumour control cells, caspase 3 activity, p<0.05
KG1a [4] = experiment: Hoechst 33342 nuclear morphological analysis of apoptosis; assay type: cell-based; details: Homo sapiens, KG-1a, 24 h, read-out: AP50 (50% induction of apoptosis), Hoechst 33342 staining (Hoe)
Procedure, shortened: (§3)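 Seeded at 0.5 x 10⁶ cells/well in 12-well plates and treated 24 h. Cells were pelleted (400 g, 5 min, 4 °C), washed in PBS, fixed in 4% paraformaldehyde, cytospun, air-dried, then stained with 10 μg/ml Hoechst 33342 for 10 min in the dark. Fluorescence microscopy: 200 cells counted, scored by condensed/intense nuclei, shrinkage, blebbing and apoptotic bodies. % apoptotic nuclei calculated. AP50 = concentration giving 50% apoptotic cells.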

K562 [5] = experiment: NucView caspase 3 activity assay by flow cytometry; assay type: cell-based, human; details: for EC50: Homo sapiens, K562, 24 h, read-out: AP50 (50% induction of apoptosis), Caspase 3 activity assay (C3); for The lowest dose of polyphenols at which there was a significant induction of apoptosis compared to the vehicle control: K562, caspase 3 activity, 24 h, p<0.05
Procedure, shortened: as §2

KG1a [6] = experiment: Cell cycle analysis, propidium iodide flow cytometry; assay type: cell-based, human; details: IC50 dose, 24 h, vehicle control G0/G1 = 44.6%
Procedure, shortened: as §1

MOLT-3 [7] = experiment: Hoechst 33342 nuclear morphological analysis of apoptosis; assay type: cell-based; details: Homo sapiens, MOLT-3, 24 h, read-out: AP50 (50% induction of apoptosis), Hoechst 33342 staining (Hoe)
Procedure, shortened: as §3

THP-1 [8] = experiment: NucView caspase 3 activity assay by flow cytometry; assay type: cell-based, human; details: for EC50: Homo sapiens, THP-1, 24 h, read-out: AP50 (50% induction of apoptosis), Caspase 3 activity assay (C3); for The lowest dose of polyphenols at which there was a significant induction of apoptosis compared to the vehicle control: THP-1, caspase 3 activity, 24 h, p<0.05
Procedure, shortened: as §2

KG1a [9] = experiment: NucView caspase 3 activity assay by flow cytometry; assay type: cell-based, human; details: 24 h; for EC50: Homo sapiens, KG-1a, read-out: AP50 (50% induction of apoptosis), Caspase 3 activity assay (C3); for The lowest dose of polyphenols at which there was a significant induction of apoptosis compared to the vehicle control: KG1a, caspase 3 activity, p<0.05
Procedure, shortened: as §2

CCRF-CEM [10] = experiment: Cell cycle analysis, propidium iodide flow cytometry; assay type: cell-based, human; details: IC50 dose, 24 h, vehicle control G0/G1 = 41.9%
Procedure, shortened: as §1

K562 [11] = experiment: Hoechst 33342 nuclear morphological analysis of apoptosis; assay type: cell-based; details: Homo sapiens, K562, 24 h, read-out: AP50 (50% induction of apoptosis), Hoechst 33342 staining (Hoe)
Procedure, shortened: as §3

K562 [12] = experiment: Cell cycle analysis, propidium iodide flow cytometry; assay type: cell-based, human; details: K562, IC50 dose, 24 h; vehicle control G2/M = 13.6%
Procedure, shortened: as §1

K562 [13] = experiment: CellTiter-Glo luminescent cell viability assay; assay type: cell-based, human; details: K562, 24 h, doses 0, 2, 10, 50, 250, 500 µM, p<0.05
Procedure, shortened: (§4)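 Cells grown in RPMI 1640 with 10% FBS, 1.5 mM L-glutamine and penicillin/streptomycin at 37 °C, 5% CO2. Seeded at 2.5 x 10³ cells/well and exposed 24 h to ethanol-dissolved test compound (0, 2, 10, 50, 250, 500 µM) with 0.1% ethanol vehicle. ATP luminescence normalized to vehicle (100%). IC50 taken from linear regression. Lowest significant dose set by one-way ANOVA/Tukey, p<0.05. Triplicates, three independent experiments.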

MOLT-3 [14] = experiment: CellTiter-Glo luminescent cell viability assay; assay type: cell-based, human; details: MOLT-3, 24 h, doses 0, 2, 10, 50, 250, 500 µM, p<0.05
Procedure, shortened: as §4

U937 [15] = experiment: CellTiter-Glo luminescent cell viability assay; assay type: cell-based, human; details: U937, 24 h, doses 0, 2, 10, 50, 250, 500 µM, p<0.05
Procedure, shortened: as §4

JURKAT [16] = experiment: NucView caspase 3 activity assay by flow cytometry; assay type: cell-based, human; details: 24 h; for EC50: Homo sapiens, Jurkat, read-out: AP50 (50% induction of apoptosis), Caspase 3 activity assay (C3); for The lowest dose of polyphenols at which there was a significant induction of apoptosis compared to the vehicle control: JURKAT, caspase 3 activity, p<0.05
Procedure, shortened: as §2

HL60 [17] = experiment: Hoechst 33342 nuclear morphological analysis of apoptosis; assay type: cell-based; details: Homo sapiens, HL-60, 24 h, read-out: AP50 (50% induction of apoptosis), Hoechst 33342 staining (Hoe)
Procedure, shortened: as §3

U937 [18] = experiment: Cell cycle analysis, propidium iodide flow cytometry; assay type: cell-based, human; details: U937, IC50 dose, 24 h; vehicle control G0/G1 = 44.03%
Procedure, shortened: as §1

U937 [19] = experiment: Hoechst 33342 nuclear morphological analysis of apoptosis; assay type: cell-based; details: Homo sapiens, U-937, 24 h, read-out: AP50 (50% induction of apoptosis), Hoechst 33342 staining (Hoe)
Procedure, shortened: as §3

JURKAT [20] = experiment: as above; assay type: cell-based; details: Homo sapiens, 24 h, read-out: AP50 (50% induction of apoptosis), Hoechst 33342 staining (Hoe)
Procedure, shortened: as §3

KG1a [21] = experiment: CellTiter-Glo luminescent cell viability assay; assay type: cell-based, human; details: 24 h; for IC50: Homo sapiens, KG-1a, read-out: IC50 (50% inhibition of cellular proliferation); for The lowest dose of polyphenols at which there was a significant inhibition of cell proliferation compared to the vehicle control: KG1a, doses 0, 2, 10, 50, 250, 500 µM, p<0.05
Procedure, shortened: as §4

THP-1 [22] = experiment: Hoechst 33342 nuclear morphological analysis of apoptosis; assay type: cell-based; details: Homo sapiens, THP-1, 24 h, read-out: AP50 (50% induction of apoptosis), Hoechst 33342 staining (Hoe)
Procedure, shortened: as §3

[23] = tested on: non-tumor progenitor cells (CD34+); experiment: Cell cycle analysis, propidium iodide flow cytometry; assay type: cell-based; details: 24 h, within the IC50 ranges used to treat the leukemic cell lines

SMILES	Percentage of cells in G0/G1 phase of cell cycle (significant accumulation) (THP-1 [1])	The lowest dose of polyphenols at which there was a significant induction of apoptosis compared to the vehicle control (HL60 [2]) [µM]	EC50 (HL60 [2]) [µM]	EC50 (CCRF-CEM [3]) [µM]	The lowest dose of polyphenols at which there was a significant induction of apoptosis compared to the vehicle control (CCRF-CEM [3]) [µM]	EC50 (non-tumor cells (CD34+)) [µM]	The lowest dose of polyphenols at which there was a significant induction of apoptosis compared to the vehicle control (non-tumor cells (CD34+)) [µM]	EC50 (KG1a [4]) [µM]	EC50 (K562 [5]) [µM]	The lowest dose of polyphenols at which there was a significant induction of apoptosis compared to the vehicle control (K562 [5]) [µM]	Percentage of cells in G0/G1 phase of cell cycle (significant accumulation) (KG1a [6])	EC50 (MOLT-3 [7]) [µM]	EC50 (THP-1 [8]) [µM]	The lowest dose of polyphenols at which there was a significant induction of apoptosis compared to the vehicle control (THP-1 [8]) [µM]	EC50 (KG1a [9]) [µM]	The lowest dose of polyphenols at which there was a significant induction of apoptosis compared to the vehicle control (KG1a [9]) [µM]	Percentage of cells in G0/G1 phase of cell cycle (significant accumulation) (CCRF-CEM [10])	EC50 (K562 [11]) [µM]	The lowest dose of polyphenols at which there was a significant inhibition of cell proliferation compared to the vehicle control (K562 [13]) [µM]	The lowest dose of polyphenols at which there was a significant inhibition of cell proliferation compared to the vehicle control (MOLT-3 [14]) [µM]	also measured
O=C1c2cccc(O)c2C(=O)c2c(O)cc(CO)cc21 [Aloe - Emodin, Aloe-emodin]	G0/G1 =52%	50	185	50	50	> 250	250	360	> 250	50	G0/G1 =50%	150	> 250	50	> 250	50	G0/G1 =49%	500	50	50	Percentage of cells in G2/M phase of cell cycle (significant accumulation) (K562 [12]): G2/M =20%; The lowest dose of polyphenols at which there was a significant inhibition of cell proliferation compared to the vehicle control (U937 [15]): 50 µM; EC50 (JURKAT [16]): 50 µM; The lowest dose of polyphenols at which there was a significant induction of apoptosis compared to the vehicle control (JURKAT [16]): 50 µM; EC50 (HL60 [17]): 190 µM; Percentage of cells in G0/G1 phase of cell cycle (significant accumulation) (U937 [18]): G0/G1 =53%; EC50 (U937 [19]): 195 µM; EC50 (JURKAT [20]): 130 µM; IC50 (KG1a [21]): 310 µM; The lowest dose of polyphenols at which there was a significant inhibition of cell proliferation compared to the vehicle control (KG1a [21]): 50 µM; EC50 (THP-1 [22]): 283 µM; Cell cycle arrest in non-tumour control cells [23]: No Arrest <500µM
O=C(O)c1cc(O)c2c(c1)C(=O)c1cccc(O)c1C2=O [Rhein]	G0/G1 =47%	50	> 250	200	50	> 250	50	> 500	> 250	50	G0/G1 =49%	265	50	50	> 250	50	G0/G1 =54%	> 500	50	50	The lowest dose of polyphenols at which there was a significant inhibition of cell proliferation compared to the vehicle control (U937 [15]): 50 µM; EC50 (JURKAT [16]): > 250 µM; The lowest dose of polyphenols at which there was a significant induction of apoptosis compared to the vehicle control (JURKAT [16]): 50 µM; EC50 (HL60 [17]): > 500 µM; Percentage of cells in G0/G1 phase of cell cycle (significant accumulation) (U937 [18]): G0/G1 =55%; EC50 (U937 [19]): 140 µM; EC50 (JURKAT [20]): > 500 µM; IC50 (KG1a [21]): 169 µM; The lowest dose of polyphenols at which there was a significant inhibition of cell proliferation compared to the vehicle control (KG1a [21]): 50 µM; EC50 (THP-1 [22]): 60 µM; Cell cycle arrest in non-tumour control cells [23]: No Arrest <50µM

Reference: paper PMC3873039 (Anti-Cancer Agents in Medicinal Chemistry, 2013)
